Results: ChEMBL document CHEMBL3421610, “Antimalarial activity of 4-amidinoquinoline and 10-amidinobenzonaphthyridine derivatives” (J Med Chem, 2015)
Converted amounts (≈) assume the structure as drawn. The source made the active and inactive calls. No cut-off for these calls is given here.

Columns and labels:
[1] = Half life in human liver microsomes at 1 uM by LC/MS analysis; type: ADME
Method in brief: (§1)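 Compound at 1 µM final, diluted from […], with 0.5 mg/mL pooled human or mouse liver microsomes, NADP, MgCl2 and 0.1 M PBS pH 7.4. Reaction started with 1 U/mL G6PD and shaken at 37 °C. Aliquots quenched in cold acetonitrile at 0, 10, 20, 30 and 60 min and quantified by LC/MS. Half-life from log plot of total ion chromatogram area remaining.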

Plasmodium falciparum [2] = assay: Antimalarial activity against chloroquine-resistant Plasmodium falciparum W2 assessed as growth inhibition after 18 hrs by [3H]-hypoxanthine uptake assay; type: functional, organism-based
Method in brief: (§2)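 P. falciparum clones D6, W2 and TM91C235; modified semiautomated microdilution. Compounds in DMSO, diluted in RPMI 1640 with 10% human plasma, tested over (1.56-100) x 10^-9 M; final DMSO 0.25-0.5%. Inoculum 0.5% parasitemia, 1% hematocrit. 24 h incubation, then [3H]-hypoxanthine added, further 18 h. Harvested and read by scintillation counting; IC50 by nonlinear regression.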

Plasmodium berghei [3] = assay: Antimalarial activity against erythrocytic stage of chloroquine resistant Plasmodium berghei ANKA infected in mouse assessed as cure rate at 160 mg/kg, po qd administered on day 3, 4 and 5 post infection measured 3 times per week for 30 days, starting from day 3 by Thompson test; type: functional, organism-based; set-up: dose 160 mg/kg
Method in brief: (§3)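 Male mice of 16-20 g inoculated intraperitoneally with 5 x 10^6 erythrocytes infected with CQ-resistant P. berghei ANKA. Drug given orally as a suspension once daily on days 3, 4 and 5 post-infection, five mice per dose. Blood films from day 3, three times weekly for 30 days. Cure means parasite-negative on day 30 or surviving 30 days. Mice losing >20% body weight sacrificed.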

[4] = Half life in mouse liver microsomes at 1 uM by LC/MS analysis; type: ADME; method in brief: as §1
Plasmodium falciparum [5] = assay: Antimalarial activity against chloroquine-sensitive Plasmodium falciparum D6 assessed as growth inhibition after 18 hrs by [3H]-hypoxanthine uptake assay; type: functional, organism-based; method in brief: as §2
Plasmodium falciparum [6] = assay: Antimalarial activity against chloroquine-resistant Plasmodium falciparum C235 assessed as growth inhibition after 18 hrs by [3H]-hypoxanthine uptake assay; type: functional, organism-based; method in brief: as §2
Plasmodium berghei [7] = assay: Antimalarial activity against erythrocytic stage of chloroquine resistant Plasmodium berghei ANKA infected in mouse assessed as parasite clearance at 160 mg/kg, po qd administered on day 3, 4 and 5 post infection measured on day 2 to 7 post last dose; type: functional, organism-based; set-up: dose 160 mg/kg
Method in brief: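 Male mice of 16-20 g inoculated intraperitoneally with 5 x 10^6 erythrocytes infected with CQ-resistant P. berghei ANKA. Drug given orally as a suspension once daily on days 3, 4 and 5 post-infection, five mice per dose. Parasitemia followed by blood films from day 3, three times weekly for 30 days; infected untreated mice served as negative controls.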

HepG2 = assay: Cytotoxicity against human HepG2 cells after 48 hrs by MTT assay; type: cell-based; conditions: HepG2, 48 h
Method in brief: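 HepG2 cells in supplemented MEM, plated at 9570 cells/well in 384-well format and incubated overnight at 37 °C, 5% CO2. Twelve duplicate 1.6-fold dilutions, 57–10,000 ng/ml, incubated 48 h. MTT added for 1 h at room temperature in the dark, formazan dissolved in acidified isopropanol, absorbance read. IC50 by sigmoidal variable-slope nonlinear regression; tryptanthrin control.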

Mus musculus = assay: Toxicity in mouse infected with erythrocytic stage of chloroquine resistant Plasmodium berghei ANKA up to 160 mg/kg, po qd administered on day 3, 4 and 5 post infection measured over 30 days; type: organism-based, Erythrocyte; set-up: dose 160 mg/kg, route oral; conditions: in vivo, 720 h
Method in brief: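 Male mice of 16-20 g infected intraperitoneally with CQ-resistant P. berghei ANKA (5 x 10^6 infected erythrocytes). Oral dosing once daily on days 3-5, five mice per group. Animals followed for 30 days by blood films; mice losing >20% body weight sacrificed.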

Plasmodium berghei [8] = assay: Antimalarial activity against erythrocytic stage of chloroquine resistant Plasmodium berghei ANKA infected in mouse assessed as cure rate at 120 mg/kg, po qd administered on day 3, 4 and 5 post infection measured 3 times per week for 30 days, starting from day 3 by Thompson test; type: functional, organism-based; set-up: dose 120 mg/kg; method in brief: as §3
hERG (KCNH2) = hERG (KCNH2) (Homo sapiens, UniProt Q12809); assay: Inhibition of human ERG expressed in CHL cells assessed as tail current at 10 uM after 7 mins by patch clamp assay relative to control; type: cell-based; conditions: CHL cells expressing human ERG
Plasmodium berghei [9] = assay: Antimalarial activity against erythrocytic stage of chloroquine resistant Plasmodium berghei ANKA infected in mouse assessed as cure rate at 60 mg/kg, po qd administered on day 3, 4 and 5 post infection measured 3 times per week for 30 days, starting from day 3 by Thompson test; type: functional, organism-based; set-up: dose 60 mg/kg; method in brief: as §3
Plasmodium berghei [10] = assay: Antimalarial activity against erythrocytic stage of chloroquine resistant Plasmodium berghei ANKA infected in mouse assessed as cure rate at 15 mg/kg, po qd administered on day 3, 4 and 5 post infection measured 3 times per week for 30 days, starting from day 3 by Thompson test; type: functional, organism-based; set-up: dose 15 mg/kg; method in brief: as §3
Salmonella typhi = assay: Mutagenicity in Salmonella typhi by Ames test; type: toxicity, organism-based; conditions: salmonella enterica subsp. enterica […]

Chain of hERG (KCNH2) (Q12809 whole entry): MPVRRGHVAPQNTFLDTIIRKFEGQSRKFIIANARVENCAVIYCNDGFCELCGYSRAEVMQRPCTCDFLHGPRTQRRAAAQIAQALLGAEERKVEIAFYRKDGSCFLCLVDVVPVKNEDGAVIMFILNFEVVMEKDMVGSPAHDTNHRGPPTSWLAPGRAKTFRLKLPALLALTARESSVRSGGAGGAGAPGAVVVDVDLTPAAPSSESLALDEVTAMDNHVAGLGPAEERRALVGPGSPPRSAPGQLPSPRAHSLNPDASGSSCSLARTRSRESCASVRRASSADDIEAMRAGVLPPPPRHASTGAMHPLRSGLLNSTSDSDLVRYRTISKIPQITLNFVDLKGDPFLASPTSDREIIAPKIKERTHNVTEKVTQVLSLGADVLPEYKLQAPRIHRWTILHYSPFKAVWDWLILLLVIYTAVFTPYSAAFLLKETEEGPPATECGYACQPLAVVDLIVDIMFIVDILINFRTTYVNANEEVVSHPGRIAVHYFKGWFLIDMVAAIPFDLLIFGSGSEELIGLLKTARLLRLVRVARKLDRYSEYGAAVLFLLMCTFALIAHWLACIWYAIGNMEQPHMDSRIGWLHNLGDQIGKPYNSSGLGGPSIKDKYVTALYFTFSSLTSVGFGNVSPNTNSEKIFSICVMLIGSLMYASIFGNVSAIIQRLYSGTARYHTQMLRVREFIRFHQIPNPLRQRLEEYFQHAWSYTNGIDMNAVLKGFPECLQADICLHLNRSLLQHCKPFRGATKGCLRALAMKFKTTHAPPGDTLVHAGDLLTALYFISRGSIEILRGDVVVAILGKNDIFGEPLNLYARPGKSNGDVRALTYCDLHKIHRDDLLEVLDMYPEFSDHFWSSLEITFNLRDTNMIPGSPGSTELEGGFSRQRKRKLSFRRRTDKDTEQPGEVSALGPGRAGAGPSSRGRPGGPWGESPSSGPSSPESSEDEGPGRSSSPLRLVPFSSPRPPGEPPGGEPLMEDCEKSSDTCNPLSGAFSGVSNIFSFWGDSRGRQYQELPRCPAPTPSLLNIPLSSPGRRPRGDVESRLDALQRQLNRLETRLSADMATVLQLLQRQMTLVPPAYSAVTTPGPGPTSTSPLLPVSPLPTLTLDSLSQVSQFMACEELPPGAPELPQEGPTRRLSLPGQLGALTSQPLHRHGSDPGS

SMILES	half-life at 1 µM [1] [min]	IC50 (Plasmodium falciparum [2]) [nM]	Activity (Plasmodium berghei [3])	half-life at 1 µM [4] [min]	IC50 (Plasmodium falciparum [5]) [nM]	IC50 (Plasmodium falciparum [6]) [nM]	Activity (Plasmodium berghei [7])	IC50 (HepG2) [µg/mL]	Activity (Mus musculus)	Activity (Plasmodium berghei [8])	inhibition at 7 min, 10 µM (hERG (KCNH2)) [%]	Activity (Plasmodium berghei [9])	Activity (Plasmodium berghei [10])	Activity (Salmonella typhi)
C/C(=N/c1ccnc2cc(Cl)ccc12)NCCCCN1CCCCC1	> 60	126	inactive	> 60	62	64	Active	9.81 (≈ 27.3 µM)	Non-toxic	–	–	–	–	–
COc1ccc2nc3cc(Cl)ccc3c(N/C(C)=N/CCCN3CCCCC3)c2n1	14	24.9	–	15	8	13.1	–	2.81 (≈ 6.59 µM)	Non-toxic	Active	94.5	–	–	–
CCN(CC)CC(C)(C)C/N=C(/Nc1c2ccc(Cl)cc2nc2ccc(OC)nc12)c1ccccc1	> 60	61	–	> 60	21.8	29.7	–	> 24.2	Non-toxic	–	10	Active	Active	–
CC(C)/C(=N/c1ccnc2cc(Cl)ccc12)NCCCCN1CCCCC1	29	18.6	–	31	7.5	12	–	5.71 (≈ 14.8 µM)	Non-toxic	Active	33	–	–	–
COc1ccc2nc3cc(Cl)ccc3c(N/C(C)=N/CCCN(C)C)c2n1	> 60	100	–	42	26	51.3	–	18.1 (≈ 46.8 µM)	Non-toxic	Active	91.5	–	–	–
CCN(CC)CCC/N=C(/Nc1c2ccc(Cl)cc2nc2ccc(OC)nc12)C(C)C	20	8.8	–	22	2	3.8	–	2.06 (≈ 4.67 µM)	–	–	86.5	–	–	–
CN(C)CCC/N=C(\c1ccccc1)N(CCCN(C)C)c1ccnc2cc(Cl)ccc12	> 60	121	–	> 60	7.1	45.4	–	5.77 (≈ 12.8 µM)	–	–	16.4	–	–	–
CN(C)CCCN/C(=N\c1ccnc2cc(Cl)ccc12)c1ccc(Cl)cc1	48	2.9	–	35	2	1.1	–	1.93 (≈ 4.8 µM)	–	–	115	–	–	Non-toxic
CCN(CC)CCN/C(=N\c1ccnc2cc(Cl)ccc12)C(C)C	> 60	97	Active	12	54	52	–	12.7 (≈ 36.6 µM)	Toxic	–	–	–	–	–
C/C(=N/c1ccnc2cc(Cl)ccc12)NC1CCN(C(C)C)CC1	> 60	166	inactive	> 60	108	134	Active	5.71 (≈ 16.6 µM)	Non-toxic	–	–	–	–	–
COc1ccc2nc3cc(Cl)ccc3c(N/C(=N/CCCN3CCCCC3)c3ccccc3)c2n1	9	3.3	–	12	5.1	4.3	–	2.56 (≈ 5.25 µM)	Non-toxic	Active	80	–	–	–
Clc1ccc2c(N(CCCN3CCCCC3)/C(=N/CCCN3CCCCC3)c3ccccc3)ccnc2c1	31	16	–	> 60	1.9	6.95	–	2.45 (≈ 4.6 µM)	–	–	21.7	–	–	–
CC(C)/C(=N/c1ccnc2cc(Cl)ccc12)NCCCN1CCCCC1	29	91	Active	43	34	56	–	> 24.2	Non-toxic	–	74.5	–	–	–
CCN(CC)CCC/N=C(\c1ccccc1)N(CCCN(CC)CC)c1ccnc2cc(Cl)ccc12	> 60	76.8	–	> 60	6.1	33.7	–	4.09 (≈ 8.05 µM)	–	–	21.9	–	–	–
CCN(CC)CCC/N=C(\C)Nc1c2ccc(Cl)cc2nc2ccc(OC)nc12	33	41	–	29	17.6	26.6	–	2.06 (≈ 4.97 µM)	Non-toxic	Active	100	–	–	–
CCN(CC)CCCN(CCCN(CC)CC)/C(C)=N\c1ccnc2cc(Cl)ccc12	> 60	121	–	> 60	15	33.9	–	3 (≈ 6.73 µM)	–	–	16.2	–	–	–
CCN(CC)CCC/N=C(/Nc1c2ccc(Cl)cc2nc2ccc(OC)nc12)c1cccnc1	32	20.6	–	29	7.2	8.2	–	8.6 (≈ 18 µM)	–	–	63	–	–	–
CCN(CC)CCCC(C)Nc1ccnc2cc(Cl)ccc12 (stereo unspecified) [CHLOROQUINE]	> 60	–	Active	> 60	–	–	–	12 (≈ 37.6 µM)	–	–	71	–	–	–
CCN(CC)CCCCN/C(=N\c1ccnc2cc(Cl)ccc12)C(C)C	55	254	Active	42	61	125	–	5.01 (≈ 13.4 µM)	Non-toxic	–	54.6	–	–	–
CCN(CC)CCCN/C(=N\c1ccnc2cc(Cl)ccc12)c1cccnc1	36	203	–	> 60	38.9	79.5	–	7.87 (≈ 19.9 µM)	–	–	101	–	–	–
COc1ccc2nc3cc(Cl)ccc3c(N/C(=N/CCCN(C)C)c3ccccc3)c2n1	18	1.98	–	44	1.8	1.7	–	5.78 (≈ 12.9 µM)	Non-toxic	Active	48.9	Active	–	–
CCN(CC)CCCCN/C(C)=N\c1ccnc2cc(Cl)ccc12	> 60	98.3	inactive	> 60	24.9	26	Active	2.68 (≈ 7.73 µM)	Non-toxic	–	–	–	–	–
C/C(=N/c1ccnc2cc(Cl)ccc12)NC1CCN(Cc2ccccc2)CC1	> 60	199	inactive	> 60	56	87	Active	8.07 (≈ 20.5 µM)	Non-toxic	–	–	–	–	–
Clc1ccc2c(/N=C(\NCCCN3CCCCC3)c3ccccc3)ccnc2c1	12	15.7	–	18	5.2	5.7	–	5.12 (≈ 12.6 µM)	–	–	93	–	–	–
